The results in this text go back to ChEMBL document CHEMBL1772969, “Synthesis, structure-activity relationship, and antimalarial activity of ureas and thioureas of 15-membered azalides” (J Med Chem, 2011).

Values after ≈ are worked out from the molar mass of the structure shown. Active and inactive are the calls of the source. Where only a bound is given, the exact number is not on record here.

What is called half-life is the time needed for the level to fall by half in the phase considered. A high value points to slow decline. As usually defined, the bioavailability is the share of a dose that reaches the circulation, judged against a reference dose that is usually intravenous. For orientation: IC50 means the midpoint of a concentration-inhibition curve. Lower therefore signals inhibition by little substance.

Data set [1] can be described thus: Apparent volume of distribution during terminal phase in Sprague-Dawley rat at 10 mg/kg, iv and 30 mg/kg, po. Format: ADME, organism-based. Particulars: in vivo, read-out: Vz/F. Summed up: (§1)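 Male Sprague-Dawley rats (250–300 g), crossover design. Dosed 10 mg/kg iv, then 2-day washout, then 30 mg/kg oral (free base equivalent), formulated in 1%/20% Encapsin (w/v) and saline. Blood sampled up to 24 h and analysed by LC-MS/MS. Clearance and terminal-phase Vd based on blood concentration.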

Data set [2] in a line: Half life in mouse liver microsomes at 1 uM by LCMS analysis. In kind it is ADME, Microsome. Summed up:
(§2)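 Compound at 1 μM final with 0.5 mg/mL pooled human or mouse liver microsomes, 1.3 mM NADP, 3.3 mM MgCl₂, 0.1 M PBS pH 7.4. Reaction started with 1 U/mL G6PD, shaken at 37 °C. Aliquots quenched with cold acetonitrile at 0, 10, 20, 30 and 60 min and quantified by LCMS. t₁/₂ taken from log plot of total ion chromatogram area remaining.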

Data set [3] can be described thus: Blood clearance in Sprague-Dawley rat at 10 mg/kg, iv and 30 mg/kg, po. Format: ADME, organism-based. Particulars: whole blood. In outline: as §1
A short description of data set [4]: Oral bioavailability in Sprague-Dawley rat at 30 mg/kg. Format: ADME, organism-based. Particulars: in vivo. Summed up: as §1
Data set [5] has as its system Plasmodium falciparum. The data set can be described thus: Antimalarial activity against chloroquine-sensitive Plasmodium falciparum D6 after 48 hrs by [3H]hypoxanthine incorporation assay. Format: functional, organism-based. In outline:
(§3)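 [3H]hypoxanthine incorporation assay (Desjardins method, Milhous modification) with 48 h drug exposure. Compounds and controls were 2-fold diluted across 11 concentrations. IC50 was fitted by nonlinear logistic dose-response. Values are averaged where multiple results were generated, with relative errors usually <30%.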

Data set [6] concerns Plasmodium berghei. The data set is described as follows: Antiplasmodial activity against Plasmodium berghei KBG-173 infected in sc dosed mouse administered bid for 3 days. Format: functional. Summed up: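 Male mice (24-30 g) were infected ip with 5 × 10⁶ P. berghei KBG-173-infected erythrocytes. Drug suspended in palm/peanut oil was given sc twice daily on days 3-5 post-infection at 160, 40 or 10 mg/kg per dose, 0.01 mL/g, in groups of 4-5. Blood films were taken day 6, then biweekly to day 31. Mice smear-negative on day 31 were counted cured. CD50 is the daily dose curing 50%.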

Another data set has as its system HepG2. The data set can be described thus: Cytotoxicity against human HepG2 cells after 1 to 4 hrs by MTS assay. In kind it is cell-based. Summed up: (§4)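 HepG2 and THP-1 cells grown in RPMI 1640 with 10% FBS at 37 °C, 5% CO₂, and passaged twice weekly. Compounds applied as continuous exposure. Viability read by MTS reagent, 1–4 h incubation, absorbance at 490 nm; IC₅₀ derived.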

Data set [7] in a line: Half life in Sprague-Dawley rat at 10 mg/kg, iv and 30 mg/kg, po. In kind it is ADME, organism-based. Particulars: in vivo. In outline: as §1
A further data set concerns THP-1. The data set is described as follows: Cytotoxicity against human THP1 cells after 1 to 4 hrs by MTS assay. Format: cell-based. Summed up: as §4
In general terms: Tetrazolium dyes change colour on reduction, which living cells bring about.

For data set [8], the system named is Plasmodium berghei. The data set can be described thus: Antiplasmodial activity against Plasmodium berghei KBG-173 infected in mouse assessed as mouse without parasitemia at 60 mg/kg, sc bid for 3 days measured on day 31. In kind it is functional, organism-based. Details: dose 60 mg/kg. Summed up:
(§5)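 P. berghei KBG-173: 5 × 10⁶ infected erythrocytes injected intraperitoneally into male mice (24–30 g); parasitemia 1.0–3.7% by day 3. Oil suspension given subcutaneously twice daily at 160, 40 or 10 mg/kg on days 3–5 postinfection (totals 960/240/60 mg/kg); 4–5 mice per group. Blood films on day 6, then biweekly to day 31; film-negative on day 31 counted as cured.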

Data set [9] has as its system Plasmodium falciparum. The data set can be described thus: Antimalarial activity against multidrug-resistant Plasmodium falciparum TM91C235 after 48 hrs by [3H]hypoxanthine incorporation assay. In kind it is functional, organism-based. Summed up:
as §3

Data set [10] is described as follows: Half life in human liver microsomes at 1 uM by LCMS analysis. In kind it is ADME, Microsome. In outline: as §2
In general terms: Liver microsomes are vesicles of endoplasmic reticulum, rich in cytochrome P450 enzymes.

In data set [11] the test system is Plasmodium falciparum. The data set is described as follows: Antimalarial activity against chloroquine/pyrimethamine-resistant Plasmodium falciparum W2 after 48 hrs by [3H]hypoxanthine incorporation assay. Format: functional, organism-based. In outline:
as §3

Data set [12] has as its system Plasmodium berghei. The data set can be described thus: Antiplasmodial activity against Plasmodium berghei KBG-173 infected in mouse assessed as mouse without parasitemia at 240 mg/kg, sc bid for 3 days measured on day 31. In kind it is functional, organism-based. Details: dose 240 mg/kg. In outline: as §5
Data set [13] has as its system Plasmodium berghei. The data set is described as follows: Antiplasmodial activity against Plasmodium berghei KBG-173 infected in mouse assessed as mouse without parasitemia at 960 mg/kg, sc bid for 3 days measured on day 31. Format: functional, organism-based. Details: dose 960 mg/kg. In outline:
as §5

Data set [14] has as its system Plasmodium falciparum. The data set is described as follows: Antimalarial activity against Plasmodium falciparum after 68 hrs. In kind it is functional, organism-based.
The subject of data set [15] is Plasmodium falciparum. The data set is described as follows: Ratio of compound IC50 to Azithromycin IC50 for Plasmodium falciparum. In kind it is functional.

Consider `CC[C@H]1OC(=O)[C@H](C)[C@@H](O[C@H]2C[C@@](C)(OC)[C@@H](O)[C@H](C)O2)[C@H](C)[C@@H](O[C@@H]2O[C@H](C)C[C@H](N(C)C)[C@H]2O)[C@](C)(O)C[C@@H](C)CN(CCCNC(=S)NCCCc2ccccc2)[C@H](C)[C@@H](O)[C@]1(C)O`, for which the Vd/F in data set [1] is 2.6 L/kg. The half-life at 1 µM in data set [2] and in data set [10] was greater than 2 h each time. Besides, the clearance in data set [3] is 2.3 mL/min/kg. In addition, in data set [4], the bioavailability came out at 1.3%. Also, the IC50 was determined as 0.107 µM in the data set with Plasmodium falciparum [5]; 22 µM in the data set on HepG2; 15 µM with THP-1; 0.082 µM in the data set on Plasmodium falciparum [9]; 0.085 µM in the data set on Plasmodium falciparum [11]. In the data set on Plasmodium berghei [6], this molecule registered a CD50 of 780 mg/kg. Also, the half-life in [7] is 13.4 h. Also, the result in the data set on Plasmodium berghei [8] was inactive.
For `CC[C@H]1OC(=O)[C@H](C)[C@@H](O[C@H]2C[C@@](C)(OC)[C@@H](O)[C@H](C)O2)[C@H](C)[C@@H](O[C@@H]2O[C@H](C)C[C@H](N(C)C)[C@H]2O)[C@](C)(O)C[C@@H](C)CN(CCCN(CCC#N)C(=S)NCCCc2ccccc2)[C@H](C)[C@@H](O)[C@]1(C)O`, the outcome in the data set on Plasmodium berghei [12] and with Plasmodium berghei [8] was inactive. For the same molecule, the Vd/F in data set [1] amounted to 31.7 L/kg. Also, the half-life at 1 µM in [2] and in data set [10] was greater than 2 h throughout. In data set [3], this molecule came in with a clearance of 24.5 mL/min/kg. Besides, in data set [4], the bioavailability is 21%. Also, the IC50 in the data set with Plasmodium falciparum [5] was found to be 0.179 µM; in the data set with HepG2 it was 9 µM; in the data set on THP-1 it was 5 µM; with Plasmodium falciparum [9], 0.062 µM; with Plasmodium falciparum [11], 0.088 µM. The CD50 in the data set on Plasmodium berghei [6] is 800 mg/kg. In [7], this molecule had a half-life of 15.2 h.
For `CC[C@H]1OC(=O)[C@H](C)[C@@H](O[C@H]2C[C@@](C)(OC)[C@@H](O)[C@H](C)O2)[C@H](C)[C@@H](O[C@@H]2O[C@H](C)C[C@H](N(C)C)[C@H]2O)[C@](C)(O)C[C@@H](C)CN(CCCN(CCC#N)C(=O)Nc2ccc(Cl)cc2Cl)[C@H](C)[C@@H](O)[C@]1(C)O`, in data set [1], the Vd/F was 23.3 L/kg. Also, the half-life at 1 µM in data set [2] and in data set [10] was greater than 2 h each time. Also, the clearance in [3] was 7.7 mL/min/kg. The molecule also registered a bioavailability in data set [4] of 18.4%. Further, the IC50 in the data set on Plasmodium falciparum [5] was 0.229 µM; in the data set on HepG2, 22 µM; in the data set with THP-1 it was 15 µM; in the data set on Plasmodium falciparum [9], 0.123 µM; in the data set on Plasmodium falciparum [11], 0.199 µM. The molecule further had a CD50 with Plasmodium berghei [6] of 420 mg/kg. The molecule further showed a half-life in [7] of 41.5 h. Besides, the outcome in the data set with Plasmodium berghei [13] was Active.
As for `CC[C@H]1OC(=O)[C@H](C)[C@@H](O[C@H]2C[C@@](C)(OC)[C@@H](O)[C@H](C)O2)[C@H](C)[C@@H](O[C@@H]2O[C@H](C)C[C@H](N(C)C)[C@H]2O)[C@](C)(O)C[C@@H](C)CN(CCCNC(=O)NC(C)c2cccc3ccccc23)[C@H](C)[C@@H](O)[C@]1(C)O` (stereo partly drawn), the outcome in the data set with Plasmodium berghei [12] was inactive. Moreover, the half-life at 1 µM in data set [2] and in [10] was greater than 2 h in each case. The IC50 was 0.292 µM in the data set with Plasmodium falciparum [5]; greater than 50 µM in the data set with HepG2; 46 µM in the data set with THP-1; 0.107 µM with Plasmodium falciparum [9]; 0.106 µM in the data set with Plasmodium falciparum [11]. The CD50 with Plasmodium berghei [6] came to 397.5 mg/kg. For the same molecule, the outcome in the data set on Plasmodium berghei [13] was Active.
In the case of `CC[C@H]1OC(=O)[C@H](C)[C@@H](O[C@H]2C[C@@](C)(OC)[C@@H](O)[C@H](C)O2)[C@H](C)[C@@H](O[C@@H]2O[C@H](C)C[C@H](N(C)C)[C@H]2O)[C@](C)(O)C[C@@H](C)CN(C)[C@H](C)[C@@H](O)[C@]1(C)O` [AZITHROMYCIN], the outcome in the data set on Plasmodium berghei [12] and with Plasmodium berghei [13] was Active. The Vd/F in data set [1] worked out at 20 L/kg. The half-maximal inhibitory concentration (IC50) is 0.5 µg/mL (≈ 0.668 µM) with Plasmodium falciparum [14]; 1.04 µM with Plasmodium falciparum [5]; greater than 50 µM in the data set with HepG2; greater than 50 µM in the data set on THP-1; 2.11 µM with Plasmodium falciparum [9]; 2.29 µM in the data set on Plasmodium falciparum [11]. Further, the half-life at 1 µM in data set [2] and in data set [10] was greater than 2 h each time. Further, the clearance in data set [3] was determined as 11 mL/min/kg. This molecule also had a bioavailability in [4] of 33%. Moreover, the CD50 in the data set on Plasmodium berghei [6] was determined as 50 mg/kg. In addition, the half-life in data set [7] is 24 h. Moreover, in the data set on Plasmodium falciparum [15], the “Ratio IC50” value amounted to 88.
Regarding `CC[C@H]1OC(=O)[C@H](C)[C@@H](O[C@H]2C[C@@](C)(OC)[C@@H](O)[C@H](C)O2)[C@H](C)[C@@H](O[C@@H]2O[C@H](C)C[C@H](N(C)C)[C@H]2O)[C@](C)(O)C[C@@H](C)CN(CCCNC(=S)NCc2ccccc2)[C@H](C)[C@@H](O)[C@]1(C)O`, the Vd/F in data set [1] amounted to 10.4 L/kg. Moreover, the half-life at 1 µM in [2] and in data set [10] was greater than 2 h in each case. In addition, the clearance in data set [3] is 4 mL/min/kg. Further, in data set [4], the bioavailability was found to be 3.4%. Moreover, the IC50 was 0.257 µM in the data set with Plasmodium falciparum [5]; greater than 50 µM in the data set on HepG2; 47 µM in the data set with THP-1; 0.156 µM with Plasmodium falciparum [9]; 0.121 µM with Plasmodium falciparum [11]. Also, the CD50 in the data set with Plasmodium berghei [6] is 285 mg/kg. Besides, the half-life in data set [7] was 30 h.
Take `CC[C@H]1OC(=O)[C@H](C)[C@@H](O[C@H]2C[C@@](C)(OC)[C@@H](O)[C@H](C)O2)[C@H](C)[C@@H](O[C@@H]2O[C@H](C)C[C@H](N(C)C)[C@H]2O)[C@](C)(O)C[C@@H](C)CN(CCCN(CCC#N)C(=S)NCCc2ccccc2)[C@H](C)[C@@H](O)[C@]1(C)O`: the half-life at 1 µM in [2] was greater than 2 h; in data set [10], 1.72 h. Further, the IC50 with Plasmodium falciparum [5] came to 0.088 µM; in the data set on HepG2, 13 µM; in the data set with THP-1, 6 µM; in the data set on Plasmodium falciparum [9], 0.048 µM; in the data set with Plasmodium falciparum [11], 0.051 µM. For the same molecule, the CD50 with Plasmodium berghei [6] is greater than 960 mg/kg. Moreover, the result with Plasmodium berghei [8] and in the data set on Plasmodium berghei [13] was inactive.
